The values below come from the RNAGym collection of RNA variant scans (doi:10.1126/science.aae0568).

Variants at the floor of the assay were thinned out.

B1: tRNA (parent)
chain: GUUCCGUUGGCGUAAUGGUAACGCGUCUCCCUCCUAAGGAGAAGACUGCGGGUUCGAGUCCCGUACGGAACG

The variants in this series derive from B1. Description: yeast fitness relative to wild type (ratio to wild type); higher = fitter; tRNA-Arg(CCU), competitive growth, 37 C, YPD. In a few lines: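 Amplicons of the tRNA-Arg(CCU) gene were sequenced, 100-nucleotide paired-end, from the start population and from each end population of a pooled yeast competition. The competition, in six parallel replicates, lasted 24 hours in YPD at 37°C. Fitness relative to wild type was calculated from changes in genotype frequencies. Genotypes had to have ≥ 100 starting reads, and estimates < 0.5 were set to 0.5.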
With C5A C30G C31G U32C G63A, the yeast fitness is not above 0.5. For G25A G41A C46A A69C, the yeast fitness is 0.935. As to G10A A36U A43G, the yeast fitness was 0.607. In the case of C22U C46A, the yeast fitness came out at 0.975. Consider G6C G25C C29G G52A A69U, for which the yeast fitness stood at 0.527.

As for G17A A43G, the yeast fitness was found to be 0.735. The result for A37G A40C C61G A69U reads not above 0.5; that for U13A C29G A42C C62G, not above 0.5. The result for G9C C11A A14G U47G A69C reads not above 0.5. Turning to U2A U8A G9A U13A C24A A45C, the yeast fitness is not above 0.5. For A36U A43G C46A G48C A70C, the yeast fitness is not above 0.5. In the case of A36U U64C, the yeast fitness is 0.581.

With C11G G38A G58A C60U, the yeast fitness was not above 0.5. Regarding A45C G51C U54C A57G, the yeast fitness was not above 0.5. Consider C5U C22G U28A C31G C55A G68C, for which the yeast fitness stood at 0.542. Turning to G12C G41A A65C, the yeast fitness was not above 0.5. Consider U16A C34U A57G C60A, for which the yeast fitness was not above 0.5. For the variant A14C C49G A69C, the yeast fitness is not above 0.5.

G12A U19C A42U G48C C55U: the yeast fitness stood at 0.593. U26G C34U C49A G51A A69U: the yeast fitness was not above 0.5. C4G C5G G56A A69C: the yeast fitness was not above 0.5.

In the case of A37U G68A, the yeast fitness worked out at 0.736.

For C29U C49U U59A, the yeast fitness is not above 0.5. Turning to U16C G67A, the yeast fitness came to 0.891. As for A21U G25A C33U A57U U59C, the yeast fitness was found to be 0.562. In the case of A21G A40C, the yeast fitness was determined as 0.88.

Regarding C4G C61G G63C A70G, the yeast fitness was 0.516. Consider C5G C46A, for which the yeast fitness turned out to be 0.917. Regarding A15C G23C C31A, the yeast fitness is not above 0.5. With G10C A36C G48A, the yeast fitness is not above 0.5. In the case of C4A U32C A43C, the yeast fitness was 0.57. As for A20G C46U G50C C61A A70C, the yeast fitness was determined as 0.7. The result for G12C G67A A69G reads 0.534; that for C4A U32A, 0.876; that for U3A U53C C55U, not above 0.5. Consider A15U C33G C62G, for which the yeast fitness was determined as 0.602. Consider C34A G67A, for which the yeast fitness came out at 0.652. In the case of A15U C49G, the yeast fitness worked out at 0.671.

With A14C C33G G44C U54G G58C, the yeast fitness was not above 0.5.

On to U59A U64A, for which the yeast fitness worked out at 0.73. Consider C27G C62G, for which the yeast fitness was determined as 0.695. As for G6C U7G C24G C34U U53C C55G C62A, the yeast fitness was not above 0.5.

As to U19A A40G C55G A65C, the yeast fitness is 0.534. Consider C11G A20U G56A C60U, for which the yeast fitness was 0.678. Consider C11G A20G U47G, for which the yeast fitness was not above 0.5. C22A A43C G63C G67A: the yeast fitness is not above 0.5. The result for C11U C27G reads 0.703; that for C11G A36U A37U C55U, not above 0.5; that for A40C C55G, 0.527. As for C30G G52C A69C, the yeast fitness is not above 0.5. In the case of G18C U26C G50C, the yeast fitness is not above 0.5.

As for C5G C29G, the yeast fitness amounted to 0.779. Take A42G A57C C61G: the yeast fitness turned out to be 0.708. In the case of A21U A70G, the yeast fitness turned out to be 0.786. On to C4G G12C A40G, for which the yeast fitness is not above 0.5. As for A57C G58C, the yeast fitness is 0.77.

For the variant U3C U54A, the yeast fitness amounted to 0.676. Turning to U3G A21C C46U, the yeast fitness came out at 0.505. The result for U8A C31U G58A C61G C66U reads not above 0.5.

As to G12C U13C A20C C29G, the yeast fitness was not above 0.5.

In the case of C34A G44C, the yeast fitness was determined as 0.574. Consider C4U C29A G41A, for which the yeast fitness was not above 0.5.

For C5U C61G, the yeast fitness stood at 0.771. Regarding G6C C11G A15C G25C C27G C30G G38C C61G U64G, the yeast fitness is not above 0.5.

For the variant C11A A43G, the yeast fitness was found to be 0.621. For the variant U2G A20G C22A A40C C46G G48A C49U G63A, the yeast fitness is not above 0.5. As to A20C G38C, the yeast fitness turned out to be 0.639. In the case of A21U C55U G56A it was 0.567; in that of C11U C31G C55U C61U A65G, not above 0.5; in that of A20C U26A C34G C46G, 0.595. In the case of A14U U26G A36G C60A it was not above 0.5; in that of A21G C46U G52C, 0.794. In the case of U2C U16C A36G C55U, the yeast fitness was not above 0.5. Regarding U7G A21G U53C A57C A69U, the yeast fitness is not above 0.5. For U19C C29G U47A, the yeast fitness was not above 0.5. The result for U16C U35C U47C reads not above 0.5. For the variant U13A G23C U32G C49U A69U, the yeast fitness was not above 0.5. Regarding C11A A15C A57G C61U, the yeast fitness was not above 0.5. As for A45G G63A G68A, the yeast fitness worked out at 0.536. Consider C29U A36C A43C C60A, for which the yeast fitness is not above 0.5. On to C5G C61A G67A, for which the yeast fitness was found to be 0.529. A14C A20U C30A C31A G52A G68U: the yeast fitness was determined as 0.551.

As to C4U C5U C46G, the yeast fitness came to 0.515. G9C U47G: the yeast fitness is 0.595.

U2G G6A G23A C29G G50U C55A: the yeast fitness is not above 0.5. On to A37G G41C A43U C66U A69C, for which the yeast fitness was not above 0.5.

In the case of G6C G9A A21U U28G C34U, the yeast fitness is not above 0.5. With A36C A37U G50C, the yeast fitness worked out at 0.576. Take U8A C30U C46A U54A A57G: the yeast fitness was not above 0.5. In the case of A21G U26C C29U G56C A69U it was not above 0.5. As for C11U U59G, the yeast fitness is 0.786. Consider G6A C31U C34U G52A, for which the yeast fitness is not above 0.5. C5U G18C U28C G63A: the yeast fitness was not above 0.5.

For the variant A20C G25A, the yeast fitness worked out at 1.06.

Consider U7G C27A A36C A42U, for which the yeast fitness was 0.532. On to U28C A43C G44C, for which the yeast fitness is not above 0.5. On to A20G U28A A40G, for which the yeast fitness is not above 0.5.

As for C55U C61A G68C, the yeast fitness is not above 0.5. The result for C24U C27U A43C reads 1.04; that for U2A C46A A70C, 0.705. For C5G C11U A37C C49U C60A C66G, the yeast fitness was determined as 0.685. The result for C5U U19C A69G reads 0.706; that for C29G G56C C61A, 0.512. With C11U A40U, the yeast fitness was 0.787. For the variant C5G C22G G56A, the yeast fitness was determined as 0.788. As to C11G A15G C33G G52C A69C, the yeast fitness was not above 0.5. Take G17C C31U A37U G41A G48A: the yeast fitness was not above 0.5. As to G9C A42C G68C, the yeast fitness was found to be 0.542. Take C49U U64A: the yeast fitness stood at 0.753. Consider A36C A45C U54A A57U A65U, for which the yeast fitness was not above 0.5. For C24G A42G, the yeast fitness came to 0.587. The result for C22U C46U G51C reads not above 0.5; that for U8G C29U C31U U54G A65U G67A, not above 0.5; that for C29G U35A A36C A65G C66G, not above 0.5. C11U G51A G58A A70C: the yeast fitness is not above 0.5.

On to A20G C29U G38A G48C C62G, for which the yeast fitness is not above 0.5. With U7G U13C A36U G50C U54C, the yeast fitness was not above 0.5.

In the case of C5U C49U C66U, the yeast fitness was 0.887. With U8G U26A G67C, the yeast fitness was not above 0.5. For the variant A40U C55U, the yeast fitness stood at 0.795. Take G6C U19A A20U C22G U28C C34A G52A: the yeast fitness is not above 0.5.

Take G10A A14U C66U: the yeast fitness was not above 0.5. As for C27G C46U C62U G68C, the yeast fitness is not above 0.5.

For C5U C24A A65U, the yeast fitness turned out to be 0.733. In the case of C5G U8C U47A G68C, the yeast fitness was not above 0.5. As for C5U C22G C29G G68C, the yeast fitness is not above 0.5. The result for U2A A15G C29U G41A reads not above 0.5; that for G10C C22G C29A G41A C46U A65C, not above 0.5. In the case of U13C A42G G56U it was not above 0.5; in that of G12C U16A C24G G48C, not above 0.5; in that of C27U C66A, 0.701.

For the variant A15C G48C G68U, the yeast fitness turned out to be 0.548.

On to U8A C27A U47C, for which the yeast fitness came to 0.558. Consider A20G G56A, for which the yeast fitness is 1.01. As for G51A C55U A65U, the yeast fitness was not above 0.5. C34U G44C U53C: the yeast fitness is not above 0.5. In the case of C11A A21U C49A it was not above 0.5. As to U2C C24G, the yeast fitness stood at 0.946. With G25A U32C G41A G56A, the yeast fitness worked out at 0.553. As for C29G A36U C49U, the yeast fitness is 0.538. Take U16A C33A U53A G63A: the yeast fitness is not above 0.5. For the variant C11G A40G, the yeast fitness turned out to be 0.567. For C24A C29U C61U C66G, the yeast fitness amounted to 0.544. In the case of G52A G67U, the yeast fitness was determined as 0.619. Take U16A G23C: the yeast fitness is 0.699. With A42C G56C, the yeast fitness worked out at 0.649.

Turning to G48C G51A, the yeast fitness turned out to be 0.849. For A15U C24G A42C C66A, the yeast fitness is 0.59. As to G25A U26C C29G A45G, the yeast fitness was not above 0.5. With C4U U16A A20G, the yeast fitness worked out at 0.665.

Consider G10C C33A U35C G67C, for which the yeast fitness came to 0.675. In the case of U7G A37U A65G it was 0.699; in that of C5G A36U, 0.583; in that of A15U G50C U54C, not above 0.5. As for A45C C46U C55U C62U, the yeast fitness was not above 0.5. With U26G G44A A69U, the yeast fitness is 0.673.

On to U26C G63C, for which the yeast fitness was found to be 0.76. Turning to G48C G56C, the yeast fitness worked out at 0.7. For the variant U13A C22G C24G A36U A40C, the yeast fitness was found to be 0.58. The result for C4U C11A U28G C31U G51C reads not above 0.5. As for G41C C60U G67A, the yeast fitness is not above 0.5.

For the variant A20C A21G C46U C60G, the yeast fitness was not above 0.5.

Turning to C5U U28G A45C C66U, the yeast fitness came to 0.599. Turning to A14C A20U C60G, the yeast fitness is 0.571. With C60U G63C, the yeast fitness is 0.572. For G10C A45U C60G C66G, the yeast fitness is not above 0.5. On to A14U U35A A43C, for which the yeast fitness was not above 0.5.
